# Screening data: PubChem BioAssay, several laboratories
# HSF1 activator: increases HSF-1 driven luciferase reporter signal; NIH3T3-HGL HSF-1 luciferase reporter, MG132, 8 h; 100% = twice DMSO control signal; activation, % at 9 µM; 300,000 tested, 1.7% active;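 active = mean replicate activation of at least 50% with a set share of replicates each reaching 50%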
# AI-2 QS mod: modulates the Vibrio harveyi AI-2 quorum sensing system; activity change, % at 7.5 µM; 300,000 tested, 0.4% active; Vibrio harveyi JMH597 AI-2 luminescence/OD600 ratio, 9 h; active compounds read low; strain lacks LuxN and CqsS sensors; 0 = neutral-control median; in the data active = activity change below about -75%, passing the limit was not always enough;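 note: luminescence divided by OD600 gain over 9 h not by final OD600 alone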
# PHOSPHO1 inh: blocks human PHOSPHO1 phosphatase activity; recombinant PHOSPHO1, absorbance phosphatase assay; 290,000 tested, 1.1% active; Q8TCT1; AID 1565; inhibition, % at 13.3 µM; in the data active = inhibition above about 60%
# Target sequence (Q8TCT1 whole entry, looked up): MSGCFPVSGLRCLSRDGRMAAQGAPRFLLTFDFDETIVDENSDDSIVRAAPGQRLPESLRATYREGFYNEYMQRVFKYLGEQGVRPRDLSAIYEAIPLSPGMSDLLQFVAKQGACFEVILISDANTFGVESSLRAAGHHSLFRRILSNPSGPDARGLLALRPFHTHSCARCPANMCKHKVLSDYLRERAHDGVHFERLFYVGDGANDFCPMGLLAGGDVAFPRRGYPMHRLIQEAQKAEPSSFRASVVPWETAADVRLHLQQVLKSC
# core dimer inh: blocks dimerization of HCV core protein; TR-FRET GST/Flag-core106 dimerization, 1536-well; inhibition, % at 5 µM; 300,000 tested, 0.33% active; AID 1899;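 active = inhibition above the mean of all tested compounds plus 3 SD, set per screening campaign, cut at about 45% in these data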
#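 Material: GST/Flag-tagged HCV core106 proteins. Incubation: 4 h, 22.5 °C incubation. Read-out basis: inhibition (%) from 671 over 617 nm ratio. Measured by: TR-FRET, excitation 340 nm, emission 617 and 671 nm.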
# ALR H2O2 inh: human ALR oxidase inhibition via reduced H2O2. P55789. purified ALR, DTT oxidation, H2O2 HRP-luminol luminescence. inhibition, % (no concentration beside the values). 290,000 tested, 3.8% active;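 active = mean replicate inhibition above about 79%, with every replicate also reaching it, limit read from the data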
# Target sequence (P55789 whole entry, looked up): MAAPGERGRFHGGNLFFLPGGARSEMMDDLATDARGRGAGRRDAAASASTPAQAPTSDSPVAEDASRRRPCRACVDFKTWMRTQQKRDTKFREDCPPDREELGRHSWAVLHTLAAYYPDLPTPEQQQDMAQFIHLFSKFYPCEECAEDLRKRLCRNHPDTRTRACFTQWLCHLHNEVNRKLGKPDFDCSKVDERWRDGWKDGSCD
# HSF1 inh: HSF1 inhibition; AID 2098; 300,000 tested, 0.77% active; activity change, negative = inhibition, % at 7.5 µM (by protocol); NIH3T3-HGL HSE-luciferase, MG132-induced, luminescence 8 h; active compounds read low;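 active = more than half of replicate wells show activity change below -50%, luminescence cut by over half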;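 note: luciferase reports HSF-1 transcriptional activity via heat shock element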
# A number is an active result; i = inactive; nt = no result shown. In the library only some 6.8% were active in any assay of this set; here they are far more common.
SMILES,HSF1 activator,AI-2 QS mod,PHOSPHO1 inh,core dimer inh,ALR H2O2 inh,HSF1 inh
CCOC(=O)C(CC)(CCC(=O)O)c1csc(N)n1 (stereo not drawn),i,i,i,i,i,i
CC1(C)CC(=O)CC(=O)/C1=N\Nc1c(Cl)cc(Cl)cc1Cl,i,i,i,i,i,i
C=C(NC(=O)C(=C)NC(=O)c1csc(C2=NC3c4csc(n4)C4NC(=O)c5csc(n5)C([C@@](C)(O)C(C)O)NC(=O)C5CSC(=N5)/C(=C\C)NC(=O)C(C(C)O)NC(=O)c5csc(n5)[C@]3(CC2)NC(=O)C(C)NC(=O)C(=C)NC(=O)C(C)NC(=O)C(C(C)CC)NC2C=Cc3c(C(C)O)cc(nc3C2O)C(=O)OC4C)n1)C(N)=O (stereo partly drawn),nt,nt,nt,70,nt,nt
CCc1ccc2c(c1)C(c1ccc([N+](=O)[O-])cc1)=NNC(c1ccc(F)cc1)=N2,59,i,i,i,i,i
CCOCCCNC(=O)c1cc2c(-c3ccc(Cl)cc3)nn(C)c2s1,i,i,i,i,i,i
O=C(c1ccco1)N1CCN(S(=O)(=O)c2ccccc2[N+](=O)[O-])CC1,i,i,i,i,i,i
O=C(CCCn1nnnc1CN1CCOCC1)N1CCC(c2ccccc2Cl)C1 (stereo not drawn),i,i,i,i,i,i
COc1ccc(N2CCN(C(CNC(=O)COc3ccccc3)c3ccco3)CC2)cc1 (stereo not drawn),i,i,nt,i,89,i
CCC(CC)c1nnc(NC(=O)[C@@H](NC(=O)c2cccc(C)c2)C(C)C)s1,i,i,i,i,i,i
O=C(NNC(=O)c1cccs1)c1ccc([N+](=O)[O-])cc1,i,i,i,i,i,i
COC(=O)C1=C(O)/C(=C\c2ccc(O)c(OC)c2)N=C1C,i,i,i,i,99,i
N#C/C(=C\c1ccccc1)C(=O)Nc1ccccn1,i,i,i,i,i,i
COc1ccc(CCN2C(=NC(=O)C(C)C)SC3CS(=O)(=O)CC32)cc1 (stereo not drawn),i,i,i,i,i,i
Cc1cc(=O)oc2cc3c(cc12)OCCN3,i,i,i,i,97,i
COc1ccc2[nH]c(C)c(-c3csc(N)n3)c2c1,i,i,i,i,98.7,i
CC(=O)C1=C(O)C(=O)N(c2ccc(Br)cn2)C1c1cccc([N+](=O)[O-])c1 (stereo not drawn),i,i,i,i,89,i
O=C(CCN1C(=O)c2ccccc2S1(=O)=O)Nc1ccccc1,i,i,i,i,i,i
CCc1cccc2sc(N(CCCN3CCOCC3)C(=O)CS(=O)(=O)c3ccccc3)nc12,i,i,nt,i,nt,i
COc1ccc(CN2CCN(C(=O)Cn3nc(C(=O)O)c4ccccc4c3=O)CC2)cc1F,i,i,i,i,i,i
N#C/C(=N/Nc1ccc(OC(F)(F)F)cc1)C(N)=S,i,i,i,i,i,i
CC(=O)c1cccc(NC(=O)/C(=C\c2cccnc2)NC(=O)c2ccccc2)c1,i,i,i,i,i,i
CCN(CC)CC(=O)c1ccc(-c2ccccc2)cc1,i,i,i,i,99,i
CCOC(=O)c1c(N)sc(C(=O)N(CC)CC)c1C,i,i,i,i,95.6,i
C/C=C/c1ccc(OCC(=O)Nc2cc(OC)c(OC)c(OC)c2)c(OC)c1,i,i,i,i,i,-52
O=C(CN1CCCCC1)N1CCN(c2ccccc2)CC1,i,i,i,i,i,i
SMILES,HSF1 activator,AI-2 QS mod,PHOSPHO1 inh,core dimer inh,ALR H2O2 inh,HSF1 inh
COc1cc(C(=O)NNC(=S)NC(=O)c2ccc(Cl)cc2)cc(OC)c1OC,i,i,69.0,i,96.3,i
N=C1C(c2nc3ccccc3s2)=C(O)CN1Cc1ccco1,i,i,i,i,98,i
COc1ccccc1CNc1cc(C)ccc1C,i,i,i,i,83.0,i
C=CCN(CC=C)S(=O)(=O)c1ccc(NC(=S)NC(=O)Cc2ccc(OC)cc2)cc1,i,i,i,i,i,i
Cc1ccc2c(c1)C(N1CCCC1=O)CC(c1ccco1)N2 (stereo not drawn),i,i,76,i,nt,i
CN(C)c1ccc(/C=N/O)cc1,i,i,i,i,99,i
C=CCn1c(N)c(C(=O)NCc2cccnc2)sc1=S,i,i,i,i,98,i
c1cnc(SCCOc2ccc3c(c2)CCC3)nc1,57,i,i,i,i,i
COc1ccc2nc(NC(=O)c3ccccc3O)sc2c1,103,i,i,i,i,i
CC(C)C(c1nnnn1C(C)(C)C)N1CCC(Cc2ccccc2)CC1 (stereo not drawn),i,i,i,i,i,i
COc1ccc(-c2nnc(SCC(=O)/C(C#N)=C(\C)N)o2)cc1,81,i,i,i,i,i
CCN(CC)CCNC(=O)CS(=O)Cc1nc(-c2ccccc2Cl)oc1C (stereo not drawn),i,i,i,i,99,i
O=C(/C=C/c1ccco1)NC(=S)NNC(=O)c1ccco1,i,i,i,i,98,i
Cc1cc(NCCOCCO)n2ncc(-c3ccc(Cl)cc3)c2n1,i,i,i,i,98,i
CCN(CC)c1ccc(NC(=O)COc2ccc(-n3cnnn3)cc2)cc1,nt,nt,nt,nt,99,nt
Cc1cccc(NC(=O)CSc2nnc(CSc3nc(C)cc(C)n3)o2)c1,i,i,i,i,i,i
O=C(NC(=O)c1ccc(F)cc1F)Nc1ccc(Cl)cc1,i,nt,i,i,i,i
CCOC(=O)Nc1ccc2c(c1)N(C(=O)CCN(CC)CC)c1ccccc1S2=O (stereo not drawn),i,i,i,i,i,i
O=C(NCc1ccccc1F)C(=O)NCC1OCCCN1S(=O)(=O)c1cccs1 (stereo not drawn),i,i,75,i,i,i
CCN(Cc1ccccc1)S(=O)(=O)c1ccc(F)cc1,i,i,i,i,i,-62.1
Cc1cc(C(=O)N2CCN(c3ncccc3C#N)CC2)no1,i,i,i,i,i,i
O=C(O)c1ccc(-n2c(-c3ccc(Br)cc3)n[nH]c2=S)cc1,i,i,102.7,i,92.5,i
Cc1ccc(CSCC(=O)N2CCN(c3ccccc3)CC2)cc1,i,i,i,i,i,i
CCCCN(CCCNC(=O)c1c(C)cc(=O)oc1C)c1ccccc1,i,i,i,i,99,i
CCCCC(CCC(=O)O)(C(=O)OCC)c1csc(Nc2ccc(C)cc2)n1 (stereo not drawn),i,i,i,i,99,i
SMILES,HSF1 activator,AI-2 QS mod,PHOSPHO1 inh,core dimer inh,ALR H2O2 inh,HSF1 inh
COCCN1Cc2cccc(C(=O)N3CCN(c4ccccc4)CC3)c2C1=O,i,i,i,i,95,i
COc1ccccc1/C=C/C=C1N=C(/C=C/c2ccc(Cl)cc2)OC/1=O,i,i,i,i,i,i
O=C(Nc1ccc(Cl)cc1Cl)c1ccc2c(=O)n3c(nc2c1)CCC3,i,i,nt,i,i,i
O=C(c1ccc2c(c1)OCCCO2)c1cccs1,i,i,i,i,i,i
C=CCn1c(C(c2ccccc2)c2ccccc2)n[nH]c1=S,i,i,i,i,nt,i
Cc1ccc2cc(C(c3nnnn3C3CCCC3)N3CCOCC3)c(=O)[nH]c2c1C (stereo not drawn),i,i,i,i,i,i
CC1(C)CCCC(C)(C)N1CC(O)COCCOc1ccc(Br)cc1 (stereo not drawn),i,i,i,i,i,i
O=C(NCC1COc2ccccc2O1)c1ccc(Br)s1 (stereo not drawn),i,i,i,i,i,i
